# Assay results from ChEMBL document CHEMBL2146381, “Structure-activity relationship (SAR) study of ethyl 2-amino-6-(3,5-dimethoxyphenyl)-4-(2-ethoxy-2-oxoethyl)-4H-chromene-3-carboxylate (CXL017) and the potential of the lead against multidrug resistance in cancer treatment” (J Med Chem, 2012).
# Tests used:
# [1] = test system: HL-60; assay: Cytotoxicity against human HL60 cells assessed as cell viability after 48 hrs by celltiter-blue assay; assay type: functional, cell-based; settings: HL-60, 48 h
# Summary of the method: (§1)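 Tumour cell growth inhibition was measured in vitro, following the lab's established procedure. IC50 values are the mean of at least two independent experiments, each run in triplicate.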
# [2] = test system: HL-60; assay: Ratio of IC50 for doxorubicin-resistant human HL60 cells to IC50 for human HL60 cells; assay type: functional
# Summary of the method: (§2)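 Each resistant subline and its matched parental line were tested in the same growth-inhibition assay, with IC50 taken as the mean of at least two independent experiments in triplicate. The MDR/parental IC50 ratio is reported as relative sensitivity: above 1 means resistance, below 1 means collateral sensitivity. Parental lines came from different sources for each resistant pair.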
# [3] = test system: HL-60; assay: Ratio of IC50 for human HL60/ADR cells to IC50 for human HL60 cells; assay type: functional; summary of the method: as §2
# [4] = test system: K562; assay: Ratio of IC50 for doxorubicin-resistant human K562 cells to IC50 for human K562 cells; assay type: functional; summary of the method: as §2
# [5] = test system: CCRF-CEM; assay: Ratio of IC50 for human CCRF-CEM/VM-1-5 cells IC50 for human CCRF-CEM cells; assay type: functional; summary of the method: as §2
# [6] = test system: CCRF-CEM; assay: Ratio of IC50 for human CCRF-CEM/VLB100 cells IC50 for human CCRF-CEM cells; assay type: functional; summary of the method: as §2
# [7] = test system: CCRF-CEM; assay: Ratio of IC50 for human CCRF-CEM/C2 cells IC50 for human CCRF-CEM cells; assay type: functional; summary of the method: as §2
# [8] = test system: HL-60; assay: Ratio of IC50 for human HL60/MX2 cells to IC50 for human HL60 cells; assay type: functional; summary of the method: as §2
# [9] = test system: CCRF-CEM; assay: Cytotoxicity against human CCRF-CEM cells assessed as cell viability after 48 hrs by celltiter-blue assay; assay type: functional, cell-based; summary of the method: as §1
# [10] = test system: K562; assay: Ratio of IC50 for human K562/HHT300 cells to IC50 for human K562 cells; assay type: functional; summary of the method: as §2
# [11] = test system: HL-60; assay: Ratio of IC50 for daunorubicin-resistant human HL60 cells to IC50 for human HL60 cells; assay type: functional; summary of the method: as §2
# [12] = test system: K562; assay: Cytotoxicity against human K562 cells assessed as cell viability after 48 hrs by celltiter-blue assay; assay type: functional, cell-based; settings: K562, 48 h; summary of the method: as §1
smiles,measurement,setting,value
C#CCOC(=O)CC1C(C(=O)OCC#C)=C(N)Oc2ccc(-c3ccc(N(C)C)cc3)cc21 (racemic),IC50,[1],2.56 µM
C#CCOC(=O)CC1C(C(=O)OCC)=C(N)Oc2ccc(-c3ccc(NCC)cc3)cc21 (racemic),IC50,[1],33 µM
CCOC(=O)CC1C(C(=O)OCC)=C(N)Oc2ccc(-c3cc(OC)cc(OC)c3)cc21 (racemic),IC50,[1],10.7 µM
C#CCOC(=O)CC1C(C#N)=C(N)Oc2ccc(-c3cccc(N)c3)cc21 (racemic),IC50,[1],43.9 µM
CCOC(=O)CC1C(C(=O)OCC)=C(N)Oc2ccc(-c3cc(F)cc(F)c3)cc21 (racemic),IC50,[1],35.9 µM
C#CCOC(=O)CC1C(C(=O)OCC#C)=C(N)Oc2ccc(-c3ccc(N)cc3)cc21 (racemic),Ratio IC50,[2],0.6
same,Ratio IC50,[3],0.26
same,Ratio IC50,[4],1.08
same,Ratio IC50,[5],0.42
same,Ratio IC50,[6],0.93
same,Ratio IC50,[7],0.54
same,Ratio IC50,[8],1
same,IC50,[9],1.47 µM
same,Ratio IC50,[10],1.1
same,IC50,[1],0.61 µM
same,Ratio IC50,[11],0.27
same,IC50,[12],2.36 µM
COC(=O)CC1C(C(=O)OC)=C(N)Oc2ccc(-c3cc(OC)cc(OC)c3)cc21 (racemic),IC50,[1],2.42 µM
Nc1ccn([C@@H]2O[C@H](CO)[C@@H](O)[C@@H]2O)c(=O)n1 [CYTARABINE],Ratio IC50,[2],7.5
same,Ratio IC50,[3],0.1
same,Ratio IC50,[4],1.5
same,Ratio IC50,[5],6.5
same,Ratio IC50,[6],1
same,Ratio IC50,[7],4.1
same,Ratio IC50,[8],0.4
same,IC50,[9],0.006 µM
same,Ratio IC50,[10],7
same,IC50,[1],0.049 µM
same,IC50,[12],14 µM
CCOC(=O)CC1C(c2nc(-c3ccc(OC)cc3)no2)=C(N)Oc2ccc(-c3cc(OC)cc(OC)c3)cc21 (racemic),IC50,[1],> 80 µM
CCOC(=O)CC1C(C(=O)OCC)=C(N)Oc2ccc(-c3ccccn3)cc21 (racemic),IC50,[1],76.9 µM
CCOC(=O)CC1C(C(=O)OCC)=C(N)Oc2ccc(-c3ccnc(OC)c3)cc21 (racemic),IC50,[1],10.2 µM
CC(C)(C)c1ccc(NC(=S)N/N=C2\C(=O)Nc3ccccc32)cc1,Ratio IC50,[2],1
same,Ratio IC50,[3],0.47
same,Ratio IC50,[4],0.47
same,Ratio IC50,[5],2.1
same,Ratio IC50,[6],0.66
same,Ratio IC50,[7],0.58
same,Ratio IC50,[8],0.86
same,IC50,[9],7.05 µM
same,Ratio IC50,[10],0.43
same,IC50,[1],6.8 µM
same,Ratio IC50,[11],0.64
same,IC50,[12],26.9 µM
COc1cccc2c1C(=O)c1c(O)c3c(c(O)c1C2=O)C[C@@](O)(C(=O)CO)C[C@@H]3O[C@H]1C[C@H](N)[C@H](O)[C@H](C)O1 [DOXORUBICIN],Ratio IC50,[2],>100
same,Ratio IC50,[3],>15
same,Ratio IC50,[4],>10
same,Ratio IC50,[5],>15
same,Ratio IC50,[7],6.7
same,Ratio IC50,[8],5.3
same,IC50,[9],0.11 µM
same,Ratio IC50,[10],>20
same,IC50,[1],0.04 µM
same,Ratio IC50,[11],>50
same,IC50,[12],0.44 µM
CCOC(=O)CC1C(C(=O)OCC)=C(N)Oc2ccc(-c3ccco3)cc21 (racemic),IC50,[1],> 80 µM
C#CCOC(=O)CC1C(C(=O)OCC)=C(N)Oc2ccc(-c3cccc(NC)c3)cc21 (racemic),IC50,[1],7.13 µM
C#CCOC(=O)CC1C(C(=O)OCC#C)=C(N)Oc2ccc(-c3ccc(NC)cc3)cc21 (racemic),IC50,[1],2.45 µM
CCOC(=O)CC1C(C(=O)OCC)=C(N)Oc2ccc(-c3cccc(NC)c3)cc21 (racemic),IC50,[1],7.45 µM
C#CCOC(=O)CC1C(C(=O)OCC#C)=C(N)Oc2ccc(-c3cccc(N(C)C)c3)cc21 (racemic),IC50,[1],12 µM
CCOC(=O)CC1C(C(=O)OCC)=C(N)Oc2ccc(-c3cncnc3)cc21 (racemic),IC50,[1],37.9 µM
C#CCOC(=O)CC1C(C(=O)OCC#C)=C(N)Oc2ccc(-c3cccc(NC(=O)CCl)c3)cc21 (racemic),IC50,[1],5.3 µM
C/C=C(/C)C(=O)O[C@H]1C(C)=C2[C@H]([C@@H]1OC(=O)CCCCCCC)[C@@](C)(OC(C)=O)C[C@H](OC(=O)CCC)[C@@]1(O)[C@H]2OC(=O)[C@@]1(C)O [THAPSIGARGIN],Ratio IC50,[2],>50
same,Ratio IC50,[3],1
same,Ratio IC50,[4],4.2
same,Ratio IC50,[5],1
same,Ratio IC50,[6],7.7
same,Ratio IC50,[7],1.45
same,Ratio IC50,[8],0.02
same,IC50,[9],0.27 µM
same,Ratio IC50,[10],>10
same,IC50,[1],0.007 µM
same,Ratio IC50,[11],>50
same,IC50,[12],0.17 µM
C#CCOC(=O)CC1C(C(=O)OCC)=C(N)Oc2ccc(-c3cccc(N)c3)cc21 (racemic),IC50,[1],3.4 µM
CCOC(=O)CC1C(C#N)=C(N)Oc2ccc(-c3cc(OC)cc(OC)c3)cc21 (racemic),IC50,[1],19.6 µM
CCOC(=O)CC1C(C(=O)OCC)=C(N)Oc2ccc(-c3cccs3)cc21 (racemic),IC50,[1],> 80 µM
C#CCOC(=O)CC1C(C(=O)OCC#C)=C(N)Oc2ccc(-c3ccc(NCC)cc3)cc21 (racemic),IC50,[1],7.27 µM
CC[C@]1(O)C[C@H]2CN(CCc3c([nH]c4ccccc34)[C@@](C(=O)OC)(c3cc4c(cc3OC)N(C=O)[C@H]3[C@@](O)(C(=O)OC)[C@H](OC(C)=O)[C@]5(CC)C=CCN6CC[C@]43[C@@H]65)C2)C1 [VINCRISTINE],Ratio IC50,[2],>1000
same,Ratio IC50,[3],1
same,Ratio IC50,[4],>1000
same,Ratio IC50,[5],1
same,Ratio IC50,[6],>1000
same,Ratio IC50,[7],1
same,Ratio IC50,[8],1
same,IC50,[9],0.00017 µM
same,Ratio IC50,[10],>1000
same,IC50,[1],6e-05 µM
same,IC50,[12],0.0001 µM
CCOC(=O)CC1C(C(=O)OCC)=C(N)Oc2ccc(-c3cccc(F)c3)cc21 (racemic),IC50,[1],76.4 µM
CCOC(=O)CC1C(C(=O)OCC)=C(N)Oc2ccc(-c3cccc(N)c3)cc21 (racemic),IC50,[1],20.2 µM
C#CCOC(=O)CC1C(C(=O)OCC#C)=C(N)Oc2ccc(-c3cccc(NCCO)c3)cc21 (racemic),IC50,[1],0.63 µM
C#CCOC(=O)CC1C(C(=O)OCC#C)=C(N)Oc2ccc(-c3cccc(NC)c3)cc21 (racemic),IC50,[1],0.88 µM
C#CCOC(=O)CC1C(C(=O)OCC#C)=C(N)Oc2ccc(-c3cccc(NCC)c3)cc21 (racemic),IC50,[1],1.86 µM
CCOC(=O)CC1C(C(=O)OCC)=C(N)Oc2ccc(-c3ccncc3)cc21 (racemic),IC50,[1],10.2 µM
CCOC(=O)CC1C(C(=O)OC)=C(N)Oc2ccc(-c3cc(OC)cc(OC)c3)cc21 (racemic),IC50,[1],10.8 µM
O=C1c2c(O)ccc(O)c2C(=O)c2c(NCCNCCO)ccc(NCCNCCO)c21 [MITOXANTRONE],Ratio IC50,[2],>20
same,Ratio IC50,[3],2.4
same,Ratio IC50,[4],5.1
same,Ratio IC50,[5],>30
same,Ratio IC50,[6],2.3
same,Ratio IC50,[7],3
same,Ratio IC50,[8],>20
same,IC50,[9],0.036 µM
same,Ratio IC50,[10],>10
same,IC50,[1],0.016 µM
same,Ratio IC50,[11],>10
same,IC50,[12],0.51 µM
CCOC(=O)CC1C(C(=O)OCC)=C(N)Oc2ccc(-c3ccc(F)cc3)cc21 (racemic),IC50,[1],72.1 µM
COc1cc(OC)cc(-c2ccc3c(c2)C(CC(=O)OCC2CO2)C(C(=O)OCC2CO2)=C(N)O3)c1 (racemic),IC50,[1],> 80 µM
CCOC(=O)CC1C(C(=O)OCC)=C(N)Oc2ccc(-c3ccccc3F)cc21 (racemic),IC50,[1],73 µM
C#CCOC(=O)CC1C(C(=O)OCC)=C(N)Oc2ccc(-c3ccc(N)cc3)cc21 (racemic),IC50,[1],10.5 µM
CN(C)CC[C@H](CSc1ccccc1)Nc1ccc(S(=O)(=O)NC(=O)c2ccc(N3CCN(Cc4ccccc4-c4ccc(Cl)cc4)CC3)cc2)cc1[N+](=O)[O-] [ABT 737],Ratio IC50,[2],19.7
same,Ratio IC50,[3],4.5
same,Ratio IC50,[4],2.7
same,Ratio IC50,[5],2.2
same,Ratio IC50,[6],0.3
same,Ratio IC50,[7],0.2
same,Ratio IC50,[8],1.5
same,IC50,[9],0.74 µM
same,Ratio IC50,[10],2.3
same,IC50,[1],0.76 µM
same,Ratio IC50,[11],4.9
same,IC50,[12],34.7 µM
CCOC(=O)CC1C(C(=O)OCC)=C(N)Oc2ccc(-c3cccc(C(N)=O)c3)cc21 (racemic),IC50,[1],5.4 µM
CCOC(=O)CC1C(C(=O)OCC)=C(N)Oc2ccc(-c3ccc(F)cc3F)cc21 (racemic),IC50,[1],76.6 µM
C#CCOC(=O)CC1C(C(=O)OCC)=C(N)Oc2ccc(-c3cccc(NCC)c3)cc21 (racemic),IC50,[1],17.2 µM
C#CCOC(=O)CC1C(C(=O)OCC#C)=C(N)Oc2ccc(-c3cccc(-n4cnnn4)c3)cc21 (racemic),IC50,[1],1.62 µM
CCOC(=O)CC1C(C(=O)OCC)=C(N)Oc2ccc(-c3ccc(N)cc3)cc21 (racemic),IC50,[1],22.3 µM
CCOC(=O)CC1C(C(=O)OCC)=C(N)Oc2ccc(-c3cccnc3)cc21 (racemic),IC50,[1],21.5 µM
COc1cc([C@@H]2c3cc4c(cc3[C@@H](O[C@@H]3O[C@@H]5CO[C@@H](C)O[C@H]5[C@H](O)[C@H]3O)[C@H]3COC(=O)[C@H]23)OCO4)cc(OC)c1O [ETOPOSIDE],Ratio IC50,[2],>200
same,Ratio IC50,[3],>10
same,Ratio IC50,[4],>15
same,Ratio IC50,[5],>50
same,Ratio IC50,[6],8.6
same,Ratio IC50,[7],2.5
same,Ratio IC50,[8],9
same,IC50,[9],0.24 µM
same,Ratio IC50,[10],>1000
same,IC50,[1],0.11 µM
same,Ratio IC50,[11],>50
same,IC50,[12],2.3 µM
